Measurements as given in paper PMC4858174 (Innate immunity, 2015).
No end group written: not given here.

Tests used:
[1] = test system: C3a receptor; assay: C3a-induced degranulation, LAD2 cells; assay type: cell-based, human; settings: LPS 1 and 10 μg/ml, C3a 10 nM, three experiments
Method in brief: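 LAD2 cells (5 × 10^3 per well) in HEPES buffer with 0.1% BSA were pre-treated with buffer or E. coli LPS, then stimulated. Percent β-hexosaminidase release was taken against unstimulated cells lysed in 0.1% Triton X-100. Mean ± SEM, three experiments; two-way ANOVA with Bonferroni.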

[2] = test system: C3a receptor; assay: C3a-induced Ca2+ mobilization, LAD2 cells; assay type: cell-based, human
Method in brief: (§1)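 LAD2 cells, kept in StemPro-34 with 100 ng/ml hSCF, were loaded with indo-1 AM (1 μM) for 30 min at room temperature. They were washed and resuspended in HEPES-buffered saline at 0.2 × 10^6 cells per run. E. coli LPS (serotype R515) was given as a 2 min pre-incubation or premixed with the peptide, followed by C3a. Fluorescence was read at excitation 355 nm and emission 410 nm. Traces are representative of three experiments.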

[3] = test system: LAD2 cells endogenously expressing MrgX2; assay: Degranulation; assay type: cell-based, human; settings: for effect of E. coli-LPS on HDP-induced mast cell degranulation (summary): Discussion summary
[4] = test system: LAD2 cells endogenously expressing MrgX2; assay: Ca2+ mobilization, LAD2 cells; assay type: cell-based, human; settings: for effect of E. coli-LPS on HDP-induced Ca2+ mobilization (summary): Discussion summary
Method in brief: as §1

[5] = test system: untransfected RBL-2H3 cells, which do not express MrgX2; settings: no MrgX2; cited from earlier work
[6] = test system: untransfected RBL-2H3 cells, which do not express MrgX2; settings: no MrgX2; cited from earlier work; remark: listed apart in the source
[7] = test system: macrophages; settings: cited from earlier work

Substance | effect of E. coli-LPS on C3a-induced degranulation [1] | effect of mixture of E. coli-LPS and hBD3 on C3a-induced Ca2+ mobilization ([2]; LPS 1 μg/ml + hBD3 100 nM, then C3a 10 nM) | effect of E. coli-LPS on C3a-induced Ca2+ response ([2]; LPS 1 μg/ml preincubated, C3a 10 nM) | effect of E. coli-LPS on C3a-induced Ca2+ response (LL-37 experiment) ([2]; LPS 10 μg/ml, pre-incubated or mixed with LL-37 1 μM, C3a 10 nM) | effect of E. coli-LPS on HDP-induced mast cell degranulation (summary) [3] | effect of E. coli-LPS on hBD3-induced degranulation ([3]; LAD2, LPS 1 and 10 μg/ml, hBD3 100 nM, mean ± SEM of three experiments) | effect of E. coli-LPS on HDP-induced Ca2+ mobilization (summary) [4] | effect of premixed E. coli-LPS on hBD3-induced Ca2+ response ([4]; LAD2, LPS 1 μg/ml premixed with hBD3 100 nM) | effect of E. coli-LPS preincubation on hBD3-induced Ca2+ response ([4]; LAD2, LPS 1 μg/ml, 2 min preincubation, hBD3 100 nM) | intracellular Ca2+ response in LAD2 cells ([4]; hBD3 100 nM, not back to basal level even after 5 min) | Ca2+ mobilization in untransfected RBL-2H3 cells, earlier work [5] | degranulation in untransfected RBL-2H3 cells, earlier work [6] | inhibition of LPS-induced cytokine generation in macrophages, hBD3 [7] | effect of E. coli-LPS on LL-37-induced degranulation ([3]; LAD2, LPS 10 μg/ml, LL-37 1 μM, three experiments) | effect of E. coli-LPS on LL-37-induced Ca2+ mobilization ([4]; LAD2, LPS 10 μg/ml, 2 min pre-incubation or added simultaneously, LL-37 1 μM)
C3a: anaphylatoxin C3a; native complement C3a from Complement Technology | did not inhibit the response to C3a | not affected | no effect | no effect on the response to C3a | – | – | – | – | – | – | – | – | – | – | –
Human β-defensin3 (GIINTLQKYYCRVRGGRCAVLSCLPKEEQIGKCSTRGRKCCRRKK; not fully specified; ends and bridges not checked; UniProt P81534 23-67, looked up) [hBD3] | – | – | – | – | almost complete inhibition | substantial inhibition | almost complete inhibition | to the same extent as the 2 min pre-incubation protocol | complete inhibition | sustained intracellular Ca^2+ response | unresponsive | unresponsive | inhibit LPS-induced cytokine generation in macrophages | – | –
LL-37: human cathelicidin, host defense peptide | – | – | – | – | almost complete inhibition | – | almost complete inhibition | – | – | – | unresponsive | unresponsive | – | blocked | ablated
